The source made the active and inactive calls. No cut-off for these calls is given here.
What was measured:
[1] = target: T1, Nitric oxide synthase, inducible (Homo sapiens, UniProt P35228); assay: Inhibition of N-terminal his6-tagged recombinant human iNOS expressed in Escherichia coli at 1 uM preincubated for 15 mins followed by NADPH addition and measured after 30 mins by HPLC analysis relative to control; conditions: time 45.0 min
How it was run: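 Recombinant human iNOS in 100 mM HEPES pH 7.4 with 0.1 mM CaCl2, 1 mM DTT, 0.5 mg/mL BSA, 10 μM FMN, 10 μM FAD, 30 μM BH4, 10 μg/mL calmodulin and 10 μM L-Arg. Compound pre-incubated 15 min at 37 °C. NADPH added to start the reaction, run 30 min at 37 °C, stopped with cold CH3CN. Product measured by OPA/NAC derivatization and fluorescence HPLC (ex 335/em 439 nm). […] IC50 from seven concentrations in triplicate, mean ± SD.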

[2] = target: T2, Nitric oxide synthase 3 (Bos taurus) (UniProt P29473); assay: Inhibition of full length N-terminal his-tagged bovine eNOS (2 to 1205 residues) expressed in Escherichia coli at 10 uM preincubated for 15 mins followed by NADPH addition and measured after 30 mins by HPLC analysis relative to control; conditions: time 45.0 min
T2 sequence (whole entry): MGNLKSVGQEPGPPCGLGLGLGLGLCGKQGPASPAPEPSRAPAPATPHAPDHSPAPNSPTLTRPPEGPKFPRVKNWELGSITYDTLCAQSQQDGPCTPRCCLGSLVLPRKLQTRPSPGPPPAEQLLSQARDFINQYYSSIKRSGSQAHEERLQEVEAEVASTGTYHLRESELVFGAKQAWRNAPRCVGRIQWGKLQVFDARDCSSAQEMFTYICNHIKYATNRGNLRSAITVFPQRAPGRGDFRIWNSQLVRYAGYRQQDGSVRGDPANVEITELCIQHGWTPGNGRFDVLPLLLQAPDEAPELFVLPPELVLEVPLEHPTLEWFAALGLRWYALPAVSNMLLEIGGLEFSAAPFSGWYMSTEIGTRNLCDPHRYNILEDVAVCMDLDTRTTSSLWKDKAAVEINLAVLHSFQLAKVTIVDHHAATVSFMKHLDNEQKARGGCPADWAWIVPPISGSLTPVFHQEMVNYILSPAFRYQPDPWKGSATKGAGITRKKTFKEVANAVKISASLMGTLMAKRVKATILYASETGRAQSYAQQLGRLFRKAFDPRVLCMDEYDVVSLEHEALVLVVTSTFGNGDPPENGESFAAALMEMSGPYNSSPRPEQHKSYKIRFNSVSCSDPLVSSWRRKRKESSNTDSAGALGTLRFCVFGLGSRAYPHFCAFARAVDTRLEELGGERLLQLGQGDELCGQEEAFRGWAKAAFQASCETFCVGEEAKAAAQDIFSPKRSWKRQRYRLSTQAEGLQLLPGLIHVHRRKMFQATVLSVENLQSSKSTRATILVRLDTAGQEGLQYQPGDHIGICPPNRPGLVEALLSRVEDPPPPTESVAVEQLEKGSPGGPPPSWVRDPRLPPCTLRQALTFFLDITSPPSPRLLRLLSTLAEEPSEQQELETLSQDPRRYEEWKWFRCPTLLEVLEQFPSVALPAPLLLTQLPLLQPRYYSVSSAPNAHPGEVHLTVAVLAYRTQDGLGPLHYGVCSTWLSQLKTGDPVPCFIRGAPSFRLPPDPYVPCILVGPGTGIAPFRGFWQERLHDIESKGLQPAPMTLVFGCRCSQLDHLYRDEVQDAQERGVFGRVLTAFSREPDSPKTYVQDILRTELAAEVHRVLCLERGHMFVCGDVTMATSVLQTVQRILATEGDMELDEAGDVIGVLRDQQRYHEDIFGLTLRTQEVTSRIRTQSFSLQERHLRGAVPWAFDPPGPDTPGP
How it was run: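 Recombinant bovine eNOS in HEPES buffer with 2 mM CaCl2 plus the same cofactor mix as the iNOS assay (DTT, BSA, FMN, FAD, BH4, calmodulin, 10 μM L-Arg). Compound pre-incubated 15 min at 37 °C. NADPH-started reaction run 30 min at 37 °C, quenched with cold CH3CN. Read by OPA/NAC fluorescence HPLC. […] IC50 from seven concentrations in triplicate.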

[3] = target: T1, Nitric oxide synthase, inducible; assay: Inhibition of iNOS (unknown origin)
[4] = system: MDA-MB-231; assay: Antiproliferative activity against human MDA-MB-231 cells assessed as reduction in cell viability measured after 5 days by PrestoBlue reagent based assay; format: functional; conditions: MDA-MB-231, 120 h
How it was run: (§1)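 MDA-MB-231 cells grown in DMEM with 10% FBS and 2 mM L-glutamine. Seeded 2000 cells/well, grown 24 h, then treated 5 days over 0.001–100 μM in triplicate wells. Read with PrestoBlue (10% v/v, 120 min), fluorescence ex 540/em 590 nm. Normalized to 0.1% DMSO controls. EC50 from sigmoidal variable-slope fit, mean ± SD, n = 3 independent experiments.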

[5] = target: T1, Nitric oxide synthase, inducible; assay: Inhibition of N-terminal his6-tagged recombinant human iNOS expressed in Escherichia coli preincubated for 15 mins followed by NADPH addition and measured after 30 mins by HPLC analysis
How it was run: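 Recombinant human iNOS in 100 mM HEPES pH 7.4 with 0.1 mM CaCl2, 1 mM DTT, 0.5 mg/mL BSA, 10 μM FMN, 10 μM FAD, 30 μM BH4, 10 μg/mL calmodulin and 10 μM L-Arg. NADPH added to start the reaction, run 30 min at 37 °C, stopped with cold CH3CN. IC50 from seven concentrations in triplicate, mean ± SD.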

[6] = system: MDA-MB-231; assay: Antiproliferative activity against human MDA-MB-231 cells assessed as reduction in cell viability upto 100 uM measured after 5 days by PrestoBlue reagent based assay; format: functional; conditions: time 5.0 day; how it was run: as §1
[7] = target: T3, Nitric oxide synthase 3 (Bos taurus, UniProt P29473); assay: Inhibition of full length N-terminal his-tagged bovine eNOS (2 to 1205 residues) expressed in Escherichia coli preincubated for 15 mins followed by NADPH addition and measured after 30 mins by HPLC analysis
T3 sequence (P29473 whole entry): T2 sequence (whole entry)
How it was run: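 Recombinant bovine eNOS in HEPES buffer with 2 mM CaCl2 plus the same cofactor mix as the iNOS assay (DTT, BSA, FMN, FAD, BH4, calmodulin, 10 μM L-Arg). NADPH-started reaction run 30 min at 37 °C, quenched with cold CH3CN. Read by OPA/NAC fluorescence HPLC. IC50 from seven concentrations in triplicate.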

[8] = system: MCF-12A; assay: Antiproliferative activity against human MCF-12A cells assessed as reduction in cell viability measured after 5 days by PrestoBlue reagent based assay; format: functional; conditions: 120 h
How it was run: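 MCF-12A cells (DMEM/F12 1:1, 5% equine serum, EGF, hydrocortisone, cholera toxin, insulin) seeded 2000 cells/well, grown 24 h, then exposed 5 days to 0.001–100 μM in triplicate. Read with PrestoBlue (10% v/v, 120 min), ex 540/em 590 nm. Normalized to 0.1% DMSO controls. EC50 from sigmoidal variable-slope fit, mean ± SD of 3 independent experiments.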

[9] = system: MCF-12A; assay: Antiproliferative activity against human MCF-12A cells assessed as reduction in cell viability at 25 uM measured after 5 days by PrestoBlue reagent based assay relative to control; format: functional; conditions: time 5.0 day
How it was run: (§2)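 MCF-12A cells grown in DMEM/F12 (1:1) with 5% equine serum, EGF, hydrocortisone, cholera toxin and insulin, at 37 °C and 5% CO2. Seeded 2000 cells/well in triplicate and grown 24 h, then treated 5 days. Read with PrestoBlue (10% v/v, 120 min), fluorescence ex 540/em 590 nm. Viability normalized to 0.1% DMSO-treated cells (100%).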

[10] = system: MCF-12A; assay: Antiproliferative activity against human MCF-12A cells assessed as reduction in cell viability at 50 uM measured after 5 days by PrestoBlue reagent based assay relative to control; format: functional; conditions: time 5 day; how it was run: as §2
[11] = system: MDA-MB-231 (human); assay: Potency index, ratio of 1400W EC50 to test compound EC50 for antiproliferative activity against human MDA-MB-231 cells assessed as reduction in cell viability measured after 5 days by PrestoBlue reagent based assay; conditions: time 5 day
[12] = system: MDA-MB-231; assay: Inhibition of cell migration in human MDA-MB-231 cells assessed as reduction in cell motility incubated for 24 hrs by scratch wound healing assay; format: functional, cell-based
How it was run: (§3)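 MDA-MB-231 cells seeded 20×10^4 cells/well, incubated 12 h, then serum-starved (1% FBS) for 24 h. Monolayer scratched with a pipette tip, washed with PBS and treated at 25 μM in starvation medium, with 0.1% DMSO as control. Wound imaged at 0 and 24 h (4× objective). Wound area measured to give percent closure.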

[13] = system: MDA-MB-231; assay: Inhibition of cell migration in human MDA-MB-231 cells assessed as reduction in wound closure incubated for 24 hrs by microscopic analysis; format: functional; parameters: scale not given: the % may be the effect or the level left; how it was run: as §3
[14] = Metabolic stability in rat liver microsome assessed as half life pretreated for 5 mins followed by NADPH and measured after 60 mins by HPLC analysis; format: ADME; conditions: liver microsomes, time 65 min
How it was run: (§4)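 Compound from 2 mM DMSO stock diluted in PBS with Sprague–Dawley rat liver microsomes and warmed 5 min at 37 °C. NADPH (10 mM stock) added, incubated 60 min at 37 °C, quenched with cold CH3CN and centrifuged. At least three repeats, verapamil as positive control. CLint scaled using 45 mg microsomal protein/g liver and 40 g liver/kg body weight.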

[15] = Metabolic stability in rat liver microsome assessed as hepatic clearance pretreated for 5 mins followed by NADPH and measured after 60 mins by HPLC analysis; format: ADME; conditions: liver microsomes, time 65 min; how it was run: as §4

T1 sequence (P35228 whole entry): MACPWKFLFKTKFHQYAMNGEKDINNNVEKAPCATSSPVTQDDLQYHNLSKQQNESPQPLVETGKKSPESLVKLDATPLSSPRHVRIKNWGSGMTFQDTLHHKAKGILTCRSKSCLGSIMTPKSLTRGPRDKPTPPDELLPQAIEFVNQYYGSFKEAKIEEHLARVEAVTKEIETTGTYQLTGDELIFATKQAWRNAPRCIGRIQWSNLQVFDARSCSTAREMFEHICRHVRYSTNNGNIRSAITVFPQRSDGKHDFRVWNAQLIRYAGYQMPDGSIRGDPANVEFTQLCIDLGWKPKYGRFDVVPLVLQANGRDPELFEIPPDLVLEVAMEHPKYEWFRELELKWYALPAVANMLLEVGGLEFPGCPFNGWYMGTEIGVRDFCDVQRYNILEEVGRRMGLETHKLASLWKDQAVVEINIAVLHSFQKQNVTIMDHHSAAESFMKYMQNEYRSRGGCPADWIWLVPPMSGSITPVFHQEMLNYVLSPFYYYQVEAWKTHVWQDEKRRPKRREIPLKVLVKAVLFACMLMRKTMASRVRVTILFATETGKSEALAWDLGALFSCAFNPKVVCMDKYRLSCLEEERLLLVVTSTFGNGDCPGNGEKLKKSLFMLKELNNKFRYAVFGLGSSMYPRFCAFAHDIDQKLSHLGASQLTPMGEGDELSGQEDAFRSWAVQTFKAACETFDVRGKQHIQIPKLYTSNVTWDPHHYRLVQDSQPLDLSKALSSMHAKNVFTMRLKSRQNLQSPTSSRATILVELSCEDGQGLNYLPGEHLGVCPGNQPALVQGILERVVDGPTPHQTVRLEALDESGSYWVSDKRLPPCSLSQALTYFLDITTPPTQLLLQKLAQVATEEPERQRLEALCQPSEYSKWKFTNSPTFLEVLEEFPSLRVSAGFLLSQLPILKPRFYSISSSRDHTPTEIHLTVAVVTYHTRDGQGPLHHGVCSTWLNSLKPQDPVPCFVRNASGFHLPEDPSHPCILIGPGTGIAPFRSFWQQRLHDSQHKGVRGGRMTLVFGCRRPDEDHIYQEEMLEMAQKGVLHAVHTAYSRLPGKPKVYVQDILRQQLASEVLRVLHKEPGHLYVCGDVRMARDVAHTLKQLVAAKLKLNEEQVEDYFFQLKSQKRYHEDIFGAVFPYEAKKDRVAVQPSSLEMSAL

SMILES | inhibition [1] | inhibition [2] | further results
N=C(NCc1cccc(CNS(=O)(=O)c2ccc([N+](=O)[O-])cc2)c1)c1ccc(Cl)cc1 | 65% | 19% | 
N=C(NCc1ccc(NS(=O)(=O)c2ccc([N+](=O)[O-])cc2)cc1)c1ccc(C(F)(F)F)cc1 | inactive | inactive | 
COC(=O)[C@@H](N)CCCNC(=N)N[N+](=O)[O-] [L-NAME] |  |  | IC50 [3]: 13.5 µM
CC(=N)NCc1ccc(NS(=O)(=O)c2ccc([N+](=O)[O-])cc2)cc1 | inactive | inactive | 
CC(=N)NCc1cccc(CN)c1 [1400W] |  |  | EC50 [4]: > 100 µM
N=C(NCc1cccc(CNS(=O)(=O)c2ccc([N+](=O)[O-])cc2)c1)c1ccc(C(F)(F)F)cc1 | 72% | 26% | 
CC(=N)NCc1cccc(CNS(=O)(=O)c2ccc(C)cc2)c1 | inactive | inactive | 
N=C(NCc1ccc(NS(=O)(=O)c2ccc([N+](=O)[O-])cc2)cc1)c1ccccc1 | 52% | inactive | IC50 [5]: 832 nM; Activity [6]: inactive; IC50 [7]: > 50 µM; EC50 [4]: > 100 µM
Cc1ccc(S(=O)(=O)NCc2cccc(CNC(=N)c3ccc(Cl)cc3)c2)cc1 | 72% | 18% | 
Br.Cc1ccc(S(=O)(=O)NCc2cccc(CNC(=N)c3ccccc3)c2)cc1 | 83% | inactive | EC50 [8]: 79 µM; Activity [9]: inactive; IC50 [5]: 65 nM; IC50 [7]: > 50 µM; Activity [10]: 91%; Ratio EC50 [11]: 4; Activity [12]: Active; EC50 [4]: 24.7 µM; Activity [13]: 15%; half-life [14]: 38 min; CLint scaled [15]: 39.6 mL/min/kg
Cc1ccc(S(=O)(=O)NCc2cccc(CNC(=N)c3ccc(C(F)(F)F)cc3)c2)cc1 | 59% | 28% | 
N=C(NCc1cccc(CNS(=O)(=O)c2ccc([N+](=O)[O-])cc2)c1)c1ccccc1 | 71% | 35% | 
N=C(NCc1ccc(NS(=O)(=O)c2ccc([N+](=O)[O-])cc2)cc1)c1ccc(Cl)cc1 | 69% | 46% | 
